Paper PMC4721220 (Expert opinion on investigational drugs, 2013)
Where a SMILES comes first, the peptide text is derived from it.

Experiments:
[1] = system: dogs; assay: Single-dose IV toxicology study in dogs; format: in vivo, dog
How it was run: (§1)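 Single IV doses up to 1000 mg/kg were given to rats and dogs. End-points were clinical observations, body weight, clinical chemistry, hematology, urinalysis, and gross and microscopic pathology.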

[2] = system: conscious rats; assay: Respiratory safety, plethysmography in conscious rats; format: in vivo, rat; settings: single IV bolus dose up to 415 mg/kg, the highest dose evaluated
[3] = system: rats; assay: Single-dose IV toxicology study in rats; format: in vivo, rat
How it was run: as §1

[4] = system: rats; assay: Pentylenetetrazole convulsant activity; format: in vivo, rat; settings: single dose 500 mg/kg IV, 60 min following pentylenetetrazole administration
[5] = system: mouse; assay: Mouse micronucleus assay; settings: in vivo
[6] = Plasma pharmacokinetics in rats; format: in vivo, rat
[7] = Plasma pharmacokinetics in dogs; format: in vivo, dog
[8] = Compatibility with human blood, serum and plasma in vitro; settings: concentrations up to 3 mg/ml in vitro
[9] = system: dog-isolated Purkinje fibers; assay: Electrophysiology in dog-isolated Purkinje fibers; format: cell-based; settings: concentrations up to 1 mM, the highest evaluated
[10] = system: mouse lymphoma; assay: Mouse lymphoma assay; format: cell-based
[11] = system: conscious instrumented dogs; assay: Cardiovascular safety in conscious instrumented dogs; format: in vivo, dog; settings: single IV bolus doses up to 500 mg/kg
[12] = molecular target: hERG channel (Homo sapiens, UniProt Q12809); assay: hERG assay; format: cell-based; settings: concentrations up to 5 mM
Chain of hERG channel (Q12809 whole entry): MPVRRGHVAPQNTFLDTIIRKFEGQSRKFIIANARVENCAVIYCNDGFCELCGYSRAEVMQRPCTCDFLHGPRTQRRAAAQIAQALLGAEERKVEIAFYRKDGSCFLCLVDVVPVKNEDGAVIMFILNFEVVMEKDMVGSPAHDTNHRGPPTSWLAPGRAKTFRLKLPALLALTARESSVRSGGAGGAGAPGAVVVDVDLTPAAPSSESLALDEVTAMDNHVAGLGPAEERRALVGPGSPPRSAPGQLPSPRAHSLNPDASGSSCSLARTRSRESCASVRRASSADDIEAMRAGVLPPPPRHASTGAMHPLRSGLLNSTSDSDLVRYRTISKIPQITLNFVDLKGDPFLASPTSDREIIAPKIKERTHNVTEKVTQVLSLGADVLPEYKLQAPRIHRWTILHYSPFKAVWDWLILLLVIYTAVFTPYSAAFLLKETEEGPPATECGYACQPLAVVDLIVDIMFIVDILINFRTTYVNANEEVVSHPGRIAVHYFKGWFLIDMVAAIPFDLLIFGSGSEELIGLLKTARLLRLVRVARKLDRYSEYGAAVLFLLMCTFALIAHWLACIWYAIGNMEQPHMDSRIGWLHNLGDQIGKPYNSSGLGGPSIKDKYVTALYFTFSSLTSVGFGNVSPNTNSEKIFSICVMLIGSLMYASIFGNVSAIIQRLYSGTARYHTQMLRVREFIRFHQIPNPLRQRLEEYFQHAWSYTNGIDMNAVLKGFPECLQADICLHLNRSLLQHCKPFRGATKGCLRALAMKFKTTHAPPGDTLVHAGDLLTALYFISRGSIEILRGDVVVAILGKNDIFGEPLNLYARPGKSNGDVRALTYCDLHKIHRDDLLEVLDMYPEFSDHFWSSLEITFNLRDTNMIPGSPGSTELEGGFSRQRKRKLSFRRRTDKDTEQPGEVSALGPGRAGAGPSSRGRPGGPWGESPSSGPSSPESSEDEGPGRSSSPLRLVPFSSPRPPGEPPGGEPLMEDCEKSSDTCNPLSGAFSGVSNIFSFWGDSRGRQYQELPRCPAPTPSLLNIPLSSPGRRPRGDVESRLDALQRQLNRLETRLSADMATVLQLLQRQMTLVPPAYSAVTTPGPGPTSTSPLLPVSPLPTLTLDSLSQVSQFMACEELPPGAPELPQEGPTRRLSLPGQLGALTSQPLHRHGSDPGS

[13] = system: dogs; assay: 90-day twice-weekly IV repeated-dose study in dogs; format: in vivo, dog; settings: up to 200 mg/kg (highest evaluated)
[14] = system: male or female rats; assay: Behavioral safety; format: in vivo, rat
[15] = Phase I safety and pharmacokinetics study in normal human volunteers; format: in vivo; settings: for t1/2 initial / AUC(0-inf) / Cmax / clearance: plasma; for t1/2 initial: normal human volunteers, Mean ± SEM, n = 4; for Vd / AUC(0-inf) / Cmax / clearance: human, iv; for Vd: in vivo
How it was run: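 Normal volunteers received a single IV dose via the antecubital vein, over a dose range of 0.5–25 mg/kg. Plasma Cmax and AUC were determined, with n = 4 subjects per dose, reported as Mean ± SEM.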

[16] = Ames mutagenesis assay
[17] = system: rats; assay: 90-day twice-weekly IV repeated-dose study in rats; format: in vivo, rat; settings: up to 300 mg/kg (highest evaluated)
[18] = system: subjects with major depressive disorder; assay: Phase IIa safety; format: in vivo, human
How it was run: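 Randomized, double-blind, placebo-controlled, parallel-group trial at 12 US centres (116 adults). Subjects had MDD by SCID and <25% response (ATRQ) to antidepressants in the current episode, followed by a 14-day antidepressant washout. Each received a single IV infusion over 3–15 min of normal saline or 1, 5, 10 or 30 mg/kg test compound. Subjects stayed ≥24 h in unit, with continuous ECG and pulse oximetry to 4 h, then follow-up visits.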

[19] = twice-weekly dosing for 3 months

Q: What does the source list for `C[C@@H](O)[C@H](N)C(=O)N1CCC[C@H]1C(=O)N1CCC[C@H]1C(=O)N[C@H](C(N)=O)[C@@H](C)O` [GLYX-13] (H-TPPT-NH2)?
A: tolerability, single doses ([1]; doses up to 500 mg/kg IV): well tolerated; toxicology findings, single dose ([1]; doses up to 1000 mg/kg IV): No observational, body weight, clinical chemistry, hematology, urinalysis, or gross or microscopic pathological signals were observed; respiratory parameters [2]: nor did GLYX-13 affect any respiratory parameter; tolerability, single doses ([3]; doses up to 500 mg/kg IV): well tolerated; toxicology findings, single dose ([3]; doses up to 1000 mg/kg IV): No observational, body weight, clinical chemistry, hematology, urinalysis, or gross or microscopic pathological signals were observed; convulsant activity [4]: did not affect convulsant activity; mouse micronucleus assay [5]: inactive; plasma half-life ([6]; 30 – 300 mg/kg IV): 2 to 3 min; half-life after repeated dosing [6, 19]: retained its short half-life; plasma half-life ([7]; 20 – 200 mg/kg IV): 5 to 8 min; half-life after repeated dosing [7, 19]: retained its short half-life; compatibility with human blood, serum, and plasma [8]: completely compatible; electrophysiological parameters in Purkinje fibers [9]: did not significantly alter any of the electrophysiological parameters; mouse lymphoma assay [10]: inactive; heart rate, blood pressure, ECG parameters [11]: nor did GLYX-13 administered at single IV bolus doses up to 500 mg/kg affect heart rate, blood pressure, or any ECG parameter; current through the hERG channel [12]: did not affect current through the hERG channel; tolerability, repeated dose [13]: well tolerated; hyperlocomotion (signal for psychotomimetic effects) ([14]; any dose evaluated): did not induce hyperlocomotion; adverse behavioral responses ([14]; single doses up to 500 mg/kg IV, the highest dose evaluated, male or female rats): No adverse behavioral responses; motor coordination ([14]; up to 500 mg/kg IV, male or female rats): did not affect motor coordination; t1/2 initial ([15]; 1 mg/kg IV): 4.7 ± 0.5 min; t1/2 initial ([15]; 5 mg/kg IV): 7.4 ± 0.9 min; t1/2 initial ([15]; 10 mg/kg IV): 9.0 ± 0.6 min; t1/2 initial ([15]; 20 mg/kg IV): 14.0 ± 2.1 min; increase of Cmax with dose ([15]; dose range 0.5 – 10 mg/kg IV): supralinearly; increase of AUC with dose ([15]; dose range 0.5 – 25 mg/kg IV): supralinearly; increase of Cmax with dose ([15]; dose range 10–25 mg/kg IV): linearly; Vd ([15]; 1 mg/kg): 0.17 ± 0.03 L/kg; Vd ([15]; 5 mg/kg): 0.31 ± 0.14 L/kg; Vd ([15]; 10 mg/kg): 0.12 ± 0.01 L/kg; Vd ([15]; 20 mg/kg): 0.1 ± 0.03 L/kg; AUC(0-inf) ([15]; 1 mg/kg): 533 ng·h/mL; Cmax ([15]; 1 mg/kg): 5.2 ± 0.9 µg/mL; clearance ([15]; 1 mg/kg): 33.7 mL/min/kg; AUC(0-inf) ([15]; 5 mg/kg): 4800 ng·h/mL; Cmax ([15]; 5 mg/kg): 26 ± 11 µg/mL; clearance ([15]; 5 mg/kg): 34.8 mL/min/kg; AUC(0-inf) ([15]; 10 mg/kg): 19400 ng·h/mL; Cmax ([15]; 10 mg/kg): 100 ± 21 µg/mL; clearance ([15]; 10 mg/kg): 9 mL/min/kg; AUC(0-inf) ([15]; 20 mg/kg): 67200 ng·h/mL; Cmax ([15]; 20 mg/kg): 182 ± 56 µg/mL; clearance ([15]; 20 mg/kg): 5 mL/min/kg; Ames mutagenesis [16]: inactive; tolerability, repeated dose [17]: well tolerated; suicidality (Columbia-Suicide Severity Rating Scale) ([18]; 14- or 28-day course of observation following dosing): did not cause any increase in suicidality; BPRS+ score (psychotomimetic effects) ([18]; any time following dosing): did not increase BPRS+ score; treatment-related serious adverse events ([18]; single IV dose 1, 5, 10 or 30 mg/kg): No treatment-related serious adverse events
